Measured values taken from ChEMBL document CHEMBL3808312, “Bioactive Constituents of Glycyrrhiza uralensis (Licorice): Discovery of the Effective Components of a Traditional Herbal Medicine” (J Nat Prod, 2016).

How the values were obtained:
[1] = system: Influenza A virus; experiment: Antiviral activity against Influenza A virus A/WSN/33(H1N1) infected in MDCK cells at 100 uM preincubated with virus for 15 mins followed by cells addition measured at 36 hrs post infection; format: functional, A/WSN/1933(H1N1)
Method in brief: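 MDCK canine kidney cells grown in DMEM and infected with influenza A/WSN/33 (H1N1). Compounds screened at 100 μM. Oseltamivir phosphate served as the positive control.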

[2] = system: Influenza A virus; experiment: Antiviral activity against Influenza A virus A/WSN/33(H1N1) infected in dog MDCK cells preincubated with virus for 15 mins followed by cells addition measured at 36 hrs post infection; format: functional, organism-based; conditions: A/WSN/1933(H1N1)

Structure (SMILES) | Activity [1] [%] | IC50 [2] [µM] | inhibition at 100 µM ([1]; Influenza A virus, A/WSN/1933(H1N1), MDCK) [%]
CC(=O)O[C@@H]1C[C@](C)(C(=O)O)C[C@@H]2C3=CC(=O)[C@@H]4[C@@]5(C)CC[C@H](O[C@@H]6O[C@H](C(=O)O)[C@@H](O)[C@H](O)[C@H]6O[C@@H]6O[C@H](C(=O)O)[C@@H](O)[C@H](O)[C@H]6O)[C@](C)(CO)[C@@H]5CC[C@@]4(C)[C@]3(C)CC[C@]21C | 47 | 39.6 | 
C[C@@H]1O[C@@H](O[C@H]2[C@H](O[C@@H]3[C@@H](O[C@@H]4CC[C@]5(C)[C@H](CC[C@@]6(C)[C@H]5C(=O)C=C5[C@@H]7C[C@]8(C)C[C@@H](COC8=O)[C@@]7(C)CC[C@@]56C)C4(C)C)O[C@@H](C(=O)O)[C@H](O)[C@H]3O)O[C@H](C(=O)O)[C@@H](O)[C@@H]2O)[C@H](O)[C@H](O)[C@H]1O | 47 | 39.6 | 
CC1(C)[C@@H](O[C@H]2O[C@H](C(=O)O)[C@@H](O)[C@H](O)[C@H]2O[C@@H]2O[C@H](C(=O)O)[C@@H](O)[C@H](O)[C@H]2O)CC[C@]2(C)[C@H]3C(=O)C=C4[C@@H]5C[C@@](C)(C(=O)O)CC[C@]5(C)CC[C@@]4(C)[C@]3(C)CC[C@@H]12 [GLYCYRRHIZIN] | 47 | 39.6 | 
CC(=O)O[C@H]1C[C@@](C)(C(=O)O)C[C@H]2C3=CC(=O)[C@H]4[C@]5(C)CC[C@@H](O[C@@H]6O[C@H](C(=O)O)[C@@H](O)[C@H](O)[C@H]6O[C@H]6OC[C@H](O)[C@@H](O)[C@@H]6O[C@H]6O[C@H](C)[C@@H](O)[C@H](O)[C@@H]6O)C(C)(C)[C@H]5CC[C@]4(C)[C@@]3(C)CC[C@]12C | 47 | 39.6 | 
CC1(C)[C@@H](O[C@@H]2O[C@H](C(=O)O)[C@@H](O)[C@H](O[C@@H]3O[C@H](C(=O)O)[C@@H](O)[C@H](O)[C@H]3O)[C@H]2O)CC[C@]2(C)[C@H]3C(=O)C=C4[C@H]5C[C@@](C)(C(=O)O)CC[C@]5(C)CC[C@@]4(C)[C@]3(C)CC[C@@H]12 | 47 | 39.6 | 
CC(C)=CCc1c(O)cc(O)c2c(=O)c(-c3ccc(O)c(O)c3)coc12 [GANCAONIN L] |  |  | > 30
CC1(C)[C@@H](O[C@@H]2O[C@H](C(=O)O)[C@@H](O)[C@H](O)[C@H]2O[C@@H]2O[C@H](C(=O)O)[C@@H](O)[C@H](O)[C@H]2O)CC[C@]2(C)[C@H]3C(=O)C=C4[C@H]5C[C@@](C)(CO)C[C@@H](O)[C@]5(C)CC[C@@]4(C)[C@]3(C)CC[C@@H]12 | 47 | 39.6 | 
CC(=O)O[C@H]1C[C@@](C)(C(=O)O)C[C@H]2C3=CC(=O)[C@H]4[C@]5(C)CC[C@@H](O[C@@H]6O[C@H](C(=O)O)[C@H](O)[C@H](O)[C@H]6O[C@H]6O[C@@H](CO)[C@H](O)[C@@H](O)[C@@H]6O[C@H]6O[C@H](C)[C@@H](O)[C@H](O)[C@@H]6O)C(C)(C)[C@H]5CC[C@]4(C)[C@@]3(C)CC[C@]12C | 47 | 39.6 | 
CC(=O)O[C@H]1C[C@@](C)(C(=O)O)C[C@H]2C3=CC(=O)[C@H]4[C@]5(C)CC[C@@H](O[C@@H]6O[C@H](C(=O)O)[C@@H](O)[C@H](O)[C@H]6O[C@H]6O[C@@H](CO)[C@H](O)[C@@H](O)[C@@H]6O[C@H]6O[C@H](C)[C@@H](O)[C@H](O)[C@@H]6O)C(C)(C)[C@H]5CC[C@]4(C)[C@@]3(C)CC[C@]12C | 47 | 39.6 | 
CC1(C)[C@@H](O[C@@H]2O[C@H](C(=O)O)[C@@H](O)[C@H](O)[C@H]2O[C@@H]2O[C@H](C(=O)O)[C@@H](O)[C@H](O)[C@H]2O)CC[C@]2(C)[C@H]3C(=O)C=C4[C@H]5C[C@@](C)(C=O)CC[C@]5(C)CC[C@@]4(C)[C@]3(C)CC[C@@H]12 | 47 | 39.6 | 
C[C@@]1(C(=O)O)CC[C@@]2(C)CC[C@@]3(C)C(=CC(=O)[C@H]4[C@]5(C)CC[C@@H](O[C@H]6O[C@@H](C(=O)O)[C@H](O)[C@@H](O)[C@@H]6O[C@H]6O[C@@H](C(=O)O)[C@@H](O)[C@@H](O)[C@@H]6O)[C@@](C)(CO)[C@H]5CC[C@@]43C)[C@@H]2C1 | 47 | 39.6 | 
CC(=O)O[C@@H]1C[C@](C)(C=O)C[C@@H]2C3=CC(=O)[C@@H]4[C@@]5(C)CC[C@H](O[C@@H]6O[C@H](C(=O)O)[C@@H](O)[C@H](O)[C@H]6O[C@@H]6O[C@H](C(=O)O)[C@@H](O)[C@H](O)[C@H]6O)C(C)(C)[C@@H]5CC[C@@]4(C)[C@]3(C)CC[C@]21C | 47 | 39.6 | 
CC(=O)O[C@H]1C[C@@](C)(C(=O)O)C[C@H]2C3=CC(=O)[C@H]4[C@]5(C)CC[C@@H](O[C@@H]6O[C@H](C(=O)O)[C@@H](O)[C@H](O)[C@H]6O[C@H]6O[C@@H](C(=O)O)[C@H](O)[C@@H](O)[C@@H]6O[C@H]6O[C@H](C)[C@@H](O)[C@H](O)[C@@H]6O)C(C)(C)[C@H]5CC[C@]4(C)[C@@]3(C)CC[C@]12C | 47 | 39.6 | 
C[C@]1(C(=O)O)CC[C@]2(C)CC[C@]3(C)C(=CC(=O)[C@@H]4[C@@]5(C)CC[C@H](O[C@@H]6O[C@H](C(=O)O)[C@@H](O)[C@H](O)[C@H]6O[C@@H]6O[C@H](C(=O)O)[C@@H](O)[C@H](O)[C@H]6O)[C@](C)(CO)[C@@H]5CC[C@]43C)[C@H]2C1 | 47 | 39.6 | 
CC(=O)O[C@@H]1C[C@](C)(C(=O)O)C[C@@H]2C3=CC(=O)[C@@H]4[C@@]5(C)CC[C@H](O[C@H]6O[C@@H](C(=O)O)[C@H](O)[C@@H](O)[C@@H]6O[C@H]6O[C@@H](C(=O)O)[C@H](O)[C@@H](O)[C@@H]6O)C(C)(C)[C@@H]5CC[C@@]4(C)[C@]3(C)CC[C@]21C | 47 | 39.6 | 
CC1(C)[C@@H](O[C@@H]2O[C@H](C(=O)O)[C@@H](O)[C@H](O)[C@H]2O[C@@H]2O[C@H](C(=O)O)[C@@H](O)[C@H](O)[C@H]2O)CC[C@]2(C)[C@H]3C=CC4=C5C[C@@](C)(C(=O)O)CC[C@]5(C)CC[C@@]4(C)[C@]3(C)CC[C@@H]12 | 47 | 39.6 | 
CC(=O)O[C@H]1C[C@@](C)(C(=O)O)C[C@H]2C3=CC(=O)[C@H]4[C@]5(C)CC[C@@H](O[C@@H]6O[C@H](C(=O)O)[C@@H](O)[C@H](O)[C@H]6O[C@@H]6O[C@H](CO)[C@H](O)[C@H](O)[C@H]6O)C(C)(C)[C@H]5CC[C@]4(C)[C@@]3(C)CC[C@]12C | 47 | 39.6 | 
C[C@]1(C(=O)O)CC[C@@]2(C)CC[C@@]3(C)C(=CC(=O)[C@H]4[C@]5(C)CC[C@@H](O[C@H]6O[C@@H](C(=O)O)[C@H](O)[C@@H](O)[C@@H]6O[C@H]6O[C@@H](C(=O)O)[C@H](O)[C@@H](O)[C@@H]6O)[C@@](C)(CO)[C@H]5CC[C@@]43C)[C@@H]2C1 | 47 | 39.6 | 
CCOC(=O)C1=C[C@@H](OC(CC)CC)[C@H](NC(C)=O)[C@@H](N)C1 [OSELTAMIVIR PHOSPHATE] |  | 45.6 | 
C[C@@H]1[C@@H](O[C@@H]2O[C@H](C(=O)O)[C@@H](O)[C@H](O)[C@H]2O[C@@H]2O[C@H](C(=O)O)[C@@H](O)[C@H](O)[C@H]2O)CC[C@]2(C)[C@H]3CC=C4[C@H]5C[C@@](C)(C(=O)O)CC[C@]5(C)CC[C@@]4(C)[C@]3(C)CC[C@@H]12 | 47 | 39.6 | 
CC1(C)[C@@H](O[C@@H]2O[C@H](C(=O)O)[C@@H](O)[C@H](O)[C@H]2O[C@@H]2OC[C@H](O)[C@H](O)[C@H]2O)CC[C@]2(C)[C@H]3C(=O)C=C4[C@H]5C[C@@](C)(C(=O)O)CC[C@]5(C)CC[C@@]4(C)[C@]3(C)CC[C@@H]12 | 47 | 39.6 | 
CC(=O)O[C@@H]1C[C@](C)(C(=O)O)C[C@@H]2C3=CC(=O)[C@@H]4[C@@]5(C)CC[C@H](O[C@@H]6O[C@H](C(=O)O)[C@@H](O)[C@H](O)[C@H]6O[C@@H]6O[C@H](C(=O)O)[C@H](O)[C@H](O)[C@H]6O)C(C)(C)[C@@H]5CC[C@@]4(C)[C@]3(C)CC[C@]21C | 47 | 39.6 | 
CC1(C)[C@@H](O[C@@H]2O[C@H](C(=O)O)[C@@H](O)[C@H](O)[C@H]2O[C@@H]2O[C@H](C(=O)O)[C@@H](O)[C@H](O)[C@H]2O)CC[C@]2(C)[C@H]3C(=O)C=C4[C@H]5C[C@](C)(C(=O)O)CC[C@]5(C)CC[C@@]4(C)[C@]3(C)CC[C@@H]12 | 47 | 39.6 | 
CC1(C)[C@@H](O[C@@H]2O[C@H](C(=O)O)[C@@H](O)[C@H](O)[C@H]2O[C@@H]2O[C@H](C(=O)O)[C@@H](O)[C@H](O)[C@H]2O)CC[C@]2(C)C3=CC=C4[C@H]5C[C@@](C)(C(=O)O)CC[C@]5(C)CC[C@@]4(C)[C@]3(C)CC[C@@H]12 | 47 | 39.6 | 
CC1(C)[C@H]2CC[C@@]3(C)[C@@H](C(=O)C=C4[C@@H]5C[C@]6(C)C[C@@H](COC6=O)[C@@]5(C)CC[C@@]43C)[C@]2(C)CC[C@H]1O[C@H]1O[C@@H](C(=O)O)[C@H](O)[C@@H](O)[C@@H]1O[C@@H]1O[C@H](C(=O)O)[C@H](O)[C@H](O)[C@H]1O | 47 | 39.6 | 
CC1(C)[C@@H](O[C@@H]2O[C@H](C(=O)O)[C@@H](O)[C@H](O)[C@H]2O)CC[C@]2(C)[C@H]3C(=O)C=C4[C@H]5C[C@@](C)(C(=O)O)CC[C@]5(C)CC[C@@]4(C)[C@]3(C)CC[C@@H]12 | 47 | 39.6 | 
CC(C)(O)CCc1c(O)cc2occ(-c3ccc(O)c(O)c3)c(=O)c2c1O | >30 |  | 
